Sampled rows, rich in hits. Any-hit rate of the full collection: about 2.9%.
TCR-CD3 inh: inhibitors of human TCR-CD3 interaction, primary screen, biochemical, fluorescence, TAMRA-labeled TCR probe; inhibition, % at 9.4 µM; AID 651800, 2012; 0.37% of 360,000 active;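 further: recombinant mutant TCR 2C K166C tagged with TAMRA read by polarization; 0% = receptor in buffer alone and 100% = receptor with positive control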
ATG4B inhibitor: ATG4B protease inhibitors, primary screen, biochemical, fluorescence, uHTS | Cysteine protease ATG4B (Homo sapiens), Q9Y4P1 | ATG4B cleavage of LC3-PLA2, NBD-HPC fluorescence, 1 h | inhibition, % at 8.33 µM | 0.51% of 340,000 active | AID 504462, 2011; in the data active means inhibition above about 40%
HTRA1 inhibitor: HTRA1 serine protease inhibitors, primary screen, biochemical, fluorescence polarization, HTS; Q92743; recombinant HTRA1, FP-rhodamine activity-based probe; inhibition, % at 5.96 µM; 0.5% of 340,000 active; in the data active means inhibition above about 36%;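 further: 0% = enzyme with DMSO and 100% = wells lacking enzyme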
Target sequence (Q92743 whole entry, looked up): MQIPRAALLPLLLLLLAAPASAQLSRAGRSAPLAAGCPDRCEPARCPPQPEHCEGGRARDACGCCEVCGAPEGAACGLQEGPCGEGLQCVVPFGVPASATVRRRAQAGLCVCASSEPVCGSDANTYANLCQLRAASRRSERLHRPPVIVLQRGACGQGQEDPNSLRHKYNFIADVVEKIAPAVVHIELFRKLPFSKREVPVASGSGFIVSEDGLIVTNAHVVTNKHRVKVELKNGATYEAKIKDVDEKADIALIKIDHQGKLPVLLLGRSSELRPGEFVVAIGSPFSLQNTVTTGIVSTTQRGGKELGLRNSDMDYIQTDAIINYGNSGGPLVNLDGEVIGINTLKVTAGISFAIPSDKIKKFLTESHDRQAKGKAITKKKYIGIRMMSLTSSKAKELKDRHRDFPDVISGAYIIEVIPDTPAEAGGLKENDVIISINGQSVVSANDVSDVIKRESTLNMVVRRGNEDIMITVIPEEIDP
SIAE primary: human SIAE inhibitors, primary screen, biochemical, fluorescence polarization, FP-Rh probe, 1536-well HTS; Sialate O-acetylesterase (Homo sapiens), Q9HAT2; SIAE FP-Rh probe binding; inhibition, % at 9.66 µM; 0.69% of 370,000 active; AID 1053197, 2014;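 active means inhibition above a cutoff: mean of compounds within the control limits plus 3 SD of those, cut at about 17% in these data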;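 further: 0% = plate median of compound wells and 100% = probe without SIAE protein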
ABHD4 inh: ABHD4 inhibitors, primary screen, biochemical, fluorescence polarization, mouse; purified mABHD4, FP-Rh probe fluorescence polarization; inhibition, % at 8.92 µM; 0.54% of 370,000 active; AID 720543, 2013;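 active means inhibition exceeding the mean over every tested compound plus 3 SD, cut at about 30% in these data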;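 further: 0% = plate median of compound wells and 100% = S159A mutant with DMSO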
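System: mouse ABHD4 enzyme, wild type / Medium: HEPES pH 7.0, NaCl, Pluronic buffer / Reagent: FP-Rh activity-based fluorescent probe / Control set: S159A mutant high control, sample median low control / Detection: fluorescence polarization with parallel and perpendicular emission, 525/598 nm / Schedule: 45 min + 60 min at 25 °C / Compound dosing: 8.92 µM, single dose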
PRMT1 FP inh: PRMT1 methyltransferase inhibitors, primary screen, biochemical, fluorescence polarization; recombinant PRMT1, activity-based probe fluorescence polarization; inhibition, % at 2.79 µM; 1.3% of 370,000 active; AID 652257, 2013;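 active means inhibition above about 21% made by adding two undisclosed values, limit read from the data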
HTRA1 inh conf: HTRA1 protease inhibitors, retest, confirmation, biochemical, fluorescence polarization. 66% of 1,600 active. AID 540248, 2011. recombinant HTRA1, FP-rhodamine activity-based probe. shares compounds with HTRA1 inhibitor. inhibition, % at 5.96 µM;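 active means mean inhibition over three repeats above a set limit taken from the earlier primary screen, cut at about 37% in these data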;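 further: 0% = HTRA1 with DMSO and 100% = wells lacking HTRA1; inhibitors block probe binding so polarization drops and inhibition rises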
BSA TAMRA ctr: compounds interfering with TAMRA-BSA probe, counter-screen for TCR-CD3 interaction inhibitor project, biochemical, fluorescence, TAMRA-labeled BSA | shares compounds with TCR-CD3 inh | TAMRA-labeled BSA probe fluorescence counterscreen | inhibition, % at 9.4 µM | 10% of 1,200 active | AID 652035, 2013; in the data active means inhibition above about 23%;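 further: 0% = buffer low control and 100% = reference high control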
TCR-CD3 inh conf: TCR-CD3 interaction inhibitors, retest, confirmation, biochemical, fluorescence, TAMRA-labeled TCR probe; TAMRA-labeled TCR probe fluorescence binding assay; 48% of 1,200 active; inhibition, % at 9.4 µM; AID 652036, 2013; shares compounds with TCR-CD3 inh
PRMT1 inh conf: PRMT1 methyltransferase inhibitors, confirmation, biochemical, fluorescence polarization, triplicate; 42% of 3,300 active; shares compounds with PRMT1 FP inh; AID 687036, 2013; recombinant His-PRMT1, activity-based probe fluorescence polarization; inhibition, % at 2.79 µM;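 active means mean inhibition across replicates above the hit cutoff derived for the earlier primary screen, cut at about 22% in these data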
Numbers without * were called inactive; . = no result given. Unless noted, no stated cut-off is given here; in the data, active means inhibition above about 19%; inactive means the rest.

SMILES	TCR-CD3 inh	ATG4B inhibitor	HTRA1 inhibitor	SIAE primary	ABHD4 inh	PRMT1 FP inh	HTRA1 inh conf	BSA TAMRA ctr	TCR-CD3 inh conf	others
CCCC1Nc2ccc(C(=O)O)cc2C2C=CCC12 (centres undefined)	.	18	39*	.	.	.	39*	.	.
Fc1cc(F)c(CSc2nnc(-c3cccnc3)n2Cc2ccccc2)cc1F	.	.	.	-6	-7	-1	.	.	.
CCCCN(C)C(=O)c1cn(C(C)c2ccccc2)nn1 (centres undefined)	.	.	.	-1	0	2	.	.	.
COC(=O)[C@]12C[C@H](CC(=O)N3CCSCC3)C(=O)N(Cc3ccc(Cl)cc3Cl)C1=C[C@H](C(C)C)O[C@@H]2C1CC1	.	.	.	7	-5	1	.	.	.
COc1ccc(-c2cnnc(N/N=C/c3ccc(O)c(O)c3)n2)cc1	49*	4	60*	5	21	6	78*	-21	44*
O=c1[nH]c2ccc(Cl)cc2c(-c2ccccc2)c1SC(=S)N1CCOCC1	7	-22	42*	-9	6	27*	-26	.	.	PRMT1 inh conf=16
CC(C)(C)NC(=S)Nc1ccc(Nc2ccccc2)cc1	2	9	46*	2	24	4	7	.	.
CNc1ccc(Br)cc(C(=O)/C=C/c2ccc(OC)cc2)c1=O	-1	1	45*	5	41*	44*	32	.	.	PRMT1 inh conf=39*
COC(=O)[C@]12C[C@H](CC(=O)NCc3ccc(OC)c(OC)c3)C(=O)N(Cc3ccc(Cl)cc3Cl)C1=C[C@H](C(C)C)O[C@@H]2C1CC1	.	.	.	-1	-10	-2	.	.	.
COc1cccc(/C=N/NC(=O)N/N=C/c2cccc(OC)c2O)c1O	5	0	60*	14	14	1	85*	.	.
C#CC[N+](C)(C)CCCCCCCCCC	3	3	10	-2	0	1	.	.	.
CCc1ccc(OC(=O)Nc2ccccc2)cc1	11	0	-3	-2	-1	1	.	.	.
COc1cc(-c2nnc(SCc3cc(=O)oc4cc(O)c(O)cc34)o2)cc(OC)c1OC	28*	13	47*	1	33*	17	35	-16	40*
O=C(N/N=C/c1cc(Br)cc(Cl)c1O)c1ccc2c(c1)OCO2	38*	8	42*	-1	6	-4	14	-6	29*
COc1cc(NCCCCCCN)c2ncccc2c1OC	14	10	38*	7	40*	4	39*	.	.
Cc1cc(C(=O)OCC(=O)NC2CCS(=O)(=O)C2)c2ccccc2n1 (centres undefined)	7	-4	-1	-7	-2	-1	.	.	.
CC(C)C[C@@H]1NC(=O)[C@H]2C[C@]3(c4ccccc4)c4ccccc4N[C@H]3N2C1=O	.	.	.	3	-4	2	.	.	.
Oc1ccc(N=Nc2ccc3c(c2)OCCO3)c2ncccc12	2	2	58*	14	23	-6	61*	.	.
COc1ccnc(CS(=O)c2nc3cc(C(O)(F)F)ccc3[nH]2)c1OC (centres undefined)	1	11	3	7	6	14	.	.	.
Cc1c(N=C2C=C(Br)C(=O)C(Br)=C2)c(=O)n(-c2ccccc2)n1C	46*	2	57*	13	69*	61*	24	-3	3	PRMT1 inh conf=49*
NC(=O)C1(N2CCCCC2)CCN(C(=S)Nc2ccccc2)CC1	-8	-8	-1	4	5	-3	.	.	.
O=[N+]([O-])c1cccc(-c2csc(Nc3ccccc3)n2)c1	-5	6	-16	2	10	1	.	.	.
CCOc1cccc(CNc2ccc(O)cc2)c1OCc1ccc(Cl)cc1Cl	27*	24	60*	32*	66*	15	29	3	0
Cc1ccc(CSc2nnc(-c3cc(-c4ccc(C)cc4)n[nH]3)n2N)cc1	.	.	.	2	-2	2	.	.	.
O=C(NNC(=S)NC(=O)c1cccnc1)c1ccccc1	15	-2	7	8	14	5	.	.	.
SMILES	TCR-CD3 inh	ATG4B inhibitor	HTRA1 inhibitor	SIAE primary	ABHD4 inh	PRMT1 FP inh	HTRA1 inh conf	BSA TAMRA ctr	TCR-CD3 inh conf	others
O=C1c2ccccc2-c2onc3ccc(Oc4ccccc4)c1c23	-34	0	39*	-6	-31	11	22	.	.
CC1(C(=O)NNC(=O)c2cccc([N+](=O)[O-])c2)CC1Br (centres undefined)	-5	.	0	4	-5	1	.	.	.
Cc1ccc(S(=O)c2ccc([N+](=O)[O-])c3nonc23)cc1 (centres undefined)	-3	.	43*	-12	44*	58*	73*	.	.	PRMT1 inh conf=106*
NC(=O)CC(NC(=O)Cc1ccc(Cl)cc1)c1ccc(NC2CCCC2)c([N+](=O)[O-])c1 (centres undefined)	1	-22	-3	-5	-5	1	.	.	.
Cc1c(C(=O)NNC(=O)c2ccccc2O)oc2ccc(Br)cc12	39*	27	41*	-10	-8	1	69*	-14	24*
COc1cc(C(=O)N/N=C/c2ccc(OC(=O)c3cccc(C)c3)cc2)ccc1O	-1	17	-51	12	-19	-2	.	.	.
CC1(C)CC(N=C2C([N+](=O)[O-])=CC=C3C2=NC2(CCCCC2)N3O)CC(C)(C)N1	5	2	23	7	-2	0	.	.	.
O=C1CSC(=S)N1N=Cc1c(O)ccc2ccccc12	17	-4	37*	7	45*	35*	41*	.	.	PRMT1 inh conf=33*
Cc1cccc(OCC(=O)NN2C(=O)C3C4C=CC(O4)C3C2=O)c1 (centres undefined)	3	-1	10	-3	6	1	.	.	.
O=C1CC(=Nc2ccc([N+](=O)[O-])cc2)NN1c1c(Cl)cc(Cl)cc1Cl	-4	.	49*	10	65*	35*	35	.	.	PRMT1 inh conf=14
CCOC(=O)c1c(-c2ccccc2)oc2cc(CN(C)C)c(O)c(CN(C)C)c12	-1	0	44*	3	14	26*	51*	.	.	PRMT1 inh conf=3

Screens (PubChem)
